Reference: ChEMBL document CHEMBL1150373, “Selection of phage-displayed peptides that bind to a particular ligand-bound antibody” (Bioorg Med Chem, 2008)
Peptide text beside a SMILES is read from it.

Legend:
[1] = Binding affinity to mouse-human chimeric antibody 93F3
[2] = Binding affinity to fragment antigen binding portion of mouse-human chimeric 93F3 antibody assessed as relative signal by ELISA in presence of 10 uM 5-{[4-(3,5-dioxohexyl)phenyl]amino}-5-oxopentanoic acid
Outline: (§1)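 Antibody 93F3 coated on microtiter wells (1 µg/25 µL PBS, 37 °C 1 h), blocked with 3% BSA/PBS at 37 °C 1 h. Phage culture supernatant was added with diketone (final 10 µM, from 20 µM in 1% DMSO/PBS) or PBS alone, then incubated 37 °C 1 h. Wells washed with water; bound phage detected with anti-M13–HRP plus ABTS/H2O2, A405.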

[3] = Binding affinity to fragment antigen binding portion of mouse-human chimeric 93F3 antibody assessed as relative signal by ELISA in presence of 10 uM 6-(4-nitrophenyl)hexane-2,4-dione
Outline: as §1

[4] = Binding affinity to fragment antigen binding portion of mouse-human chimeric 93F3 antibody assessed as relative signal by ELISA
Outline: as §1

[5] = Binding affinity to fragment antigen binding portion of mouse-human chimeric 93F3 antibody assessed as relative signal by ELISA in presence of 10 uM 2-acetylcyclohexanone
Outline: as §1

Kd [1] [µM]	Activity [2]	Activity [3]	Activity [4]	Activity [5]	Compound
1					CC(=O)CC(=O)CCc1ccccc1
	0.1	0.1	1	0.7	CC(C)C[C@@H](NC(=O)[C@H](Cc1ccc(O)cc1)NC(=O)[C@@H](N)Cc1c[nH]c2ccccc12)C(=O)N1CCC[C@H]1C(=O)N[C@@H](CC(=O)O)C(=O)N[C@@H](CC(N)=O)C(=O)N1CCC[C@H]1C(=O)N[C@@H](CO)C(=O)N[C@H](C(=O)N[C@@H](Cc1c[nH]c2ccccc12)C(=O)N[C@@H](Cc1cnc[nH]1)C(=O)N[C@H](C(=O)O)[C@@H](C)O)[C@@H](C)O
	0.1	0.1	0.2	1	C[C@H](O)[C@H](NC(=O)[C@@H]1CCCN1C(=O)[C@H](Cc1ccccc1)NC(=O)[C@H](Cc1c[nH]c2ccccc12)NC(=O)[C@H](Cc1c[nH]c2ccccc12)NC(=O)[C@@H]1CCCN1C(=O)[C@@H](N)CS)C(=O)N[C@@H](CCC(N)=O)C(=O)N[C@@H](CS)C(=O)O
	0.1	0.2	1	0.8	CC(C)C[C@H](NC(=O)[C@H](Cc1cnc[nH]1)NC(=O)[C@H](Cc1c[nH]c2ccccc12)NC(=O)[C@@H]1CCCN1C(=O)[C@@H](N)CS)C(=O)N[C@@H](CC(C)C)C(=O)N1CCC[C@H]1C(=O)N[C@@H](Cc1ccccc1)C(=O)N[C@@H](CS)C(=O)O (H-CPWHLLPFC-OH)
	1	0.2	0.2	0.2	CC(C)C[C@H](NC(=O)[C@H](C)NC(=O)[C@H](Cc1cnc[nH]1)NC(=O)[C@@H](NC(=O)[C@H](CC(C)C)NC(=O)[C@@H]1CCCN1C(=O)[C@H](CO)NC(=O)[C@@H](N)CS)[C@@H](C)O)C(=O)N[C@@H](CS)C(=O)O (H-CSPLTHALC-OH)
	1	0.1	0.1	0.1	CC(C)C[C@H](NC(=O)[C@H](Cc1c[nH]c2ccccc12)NC(=O)[C@H](Cc1cnc[nH]1)NC(=O)[C@@H](NC(=O)[C@H](Cc1ccccc1)NC(=O)[C@@H]1CCCN1C(=O)[C@@H](NC(=O)[C@@H](N)CS)[C@@H](C)O)[C@@H](C)O)C(=O)N[C@@H](CS)C(=O)O (H-CTPFTHWLC-OH)
	0.1	0.2	1	0.7	H-QVPWSYLANGLL-OH
